Measured values: article PMC4561049 (Drugs in R&D, 2015)

How the values were obtained:
[1] = system: patients with moderate-to-severe COPD; assay: Relationship between systemic exposure; assay type: in vivo, human; settings: 0 to 4 h, day 1 and day 28; 100-800 μg once daily, 100-400 μg twice daily
In short: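 Individual observed plasma Cmax was plotted against maximum glucose, heart rate, QTcF (Fridericia correction) and potassium over 0–4 h on day 1 and day 28. Relationships were explored graphically only. Placebo Cmax was set to 0 pg/mL, and below-LLOQ values were plotted as 12.5 pg/mL (half of the 25 pg/mL LLOQ).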

[2] = assay type: in vivo, human
In short: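 Plasma sampling on day 28 in a subset of patients at overnight sites, after both the morning and the evening inhaled doses: 1 h–0 min pre-dose, then 0–30 min, 30 min–2 h, 2–6 h and 6–11 h post-dose. Samples were assayed by HPLC–MS (LLOQ 25 pg/mL), and concentrations were log-transformed. A two-compartment model with first-order absorption was fitted in NONMEM 7 by Monte Carlo importance sampling.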

[3] = system: patients with moderate-to-severe COPD; settings: cited from earlier work
patients with COPD = settings: 1200 µg once daily; cited from earlier work
[4] = system: patients with moderate-to-severe COPD; assay: Population pharmacodynamic Emax model of day 29 trough FEV1 in COPD patients; assay type: in vivo, human
In short: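 COPD patients (≥40 y, ≥10 pack-years) received inhaled DISKUS test compound for 4 weeks: 100, 400 or 800 μg once daily (morning) or 100, 200 or 400 μg twice daily. Day 29 trough FEV1 (Vitalograph) was the mean of the 11 and 12 h post-evening-dose readings on day 28. An Emax model on total daily dose, with both regimens pooled, was fitted in NONMEM 7 (FOCE with interaction).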

## COc1cc(NC(=O)CCN2CCC(OC(=O)Nc3ccccc3-c3ccccc3)CC2)c(Cl)cc1CNC[C@H](O)c1ccc(O)c2[nH]c(=O)ccc12 [GSK961081, batefenterol]
[1]
  Relationship between maximum QTcF and individual observed Cmax: No clear relationships
  Relationship between maximum glucose and individual observed Cmax: No clear relationships
  Relationship between maximum heart rate and individual observed Cmax: No clear relationships
  Relationship between minimum potassium and individual observed Cmax: No clear relationships
[2]; human, plasma, inhaled
  Vd/F: 6.26 L
[2]; population PK model, column head Log estimate
  Interindividual variability CL/F: 0.594
[3]; after 28 days of treatment
  Improvement in the trough FEV1: 155 to 277 mL
[3]
  Dose response of QTc prolongation: no apparent dose response
  Onset of action: rapid onset of action
  Tolerability: well tolerated
[3]; in comparison with placebo or salmeterol
  Prolongation of various QTc intervals: 3 to 5 ms
[3]; safety findings of the primary publication
  Effect on glucose levels, potassium levels, heart rate, or blood pressure: no effect
[3]; total daily dose
  Increase in the trough FEV1 from 400 to 800 μg: only a small increase
Patients with COPD
  Prolongation of the QT interval: no prolongation of the QT interval
[4]; Emax model of day 29 trough FEV1, 347 COPD patients
  Intercept for E0 (FEV1 at zero dose): 0.0650 L
[4]; Emax model of day 29 trough FEV1 versus total daily dose, 347 COPD patients
  ED50 (dose producing 50 % of the maximum effect): 152 µg
[4]; influence of dosing regimen on the PD model
  Difference between once-daily and twice-daily dosing for day 29 trough FEV1: no apparent difference
